Data on nine compounds can be found in ChEMBL document CHEMBL1123507, “Antipicornavirus activity of substituted phenoxybenzenes and phenoxypyridines” (J Med Chem, 1986).

The structures appear in SMILES notation. Values after ≈ are worked out from the molar mass of the structure shown.

For series [1], the system named is Coxsackievirus. In words: Lowest concentration to reduce viral effect by 50% or more against coxsackie virus A21. The class given is functional. In outline: (§1)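 HeLa monolayers were seeded at (1.0-1.3) × 10^5 cells/well, grown 24 h at 36 °C in 5% CO2 to 60–75% cover, then refed with maintenance medium (1-2% heat-inactivated FCS) containing two-fold serial compound dilutions made from a 200 μg/mL stock in Me2SO/medium, with final Me2SO ≤0.1%. Cells were challenged with 10-100 TCID50 virus, and CPE was read microscopically at 48 and 72 h. MIC50 was the lowest concentration giving ≥50% CPE reduction versus virus control. Cytotoxicity was the lowest concentration causing cell death, a growth change or a morphology change in uninfected cultures.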

Series [2] has as its system Coxsackievirus. The series is described as follows: Ratio of the MIC50 of 6-(4-Nitro-phenoxy)-nicotinonitrile compared to compound obtained in the same test for coxsackie A21. The class given is functional. In outline:
(§2)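 Relative activity was calculated as the MIC50 of the positive control 5-cyano-2-(4-nitrophenoxy)pyridine divided by the MIC50 of the test compound. Both were measured in parallel in the same HeLa CPE test (48/72 h microscopic reading) against RV-1A, RV-2 or coxsackievirus A21.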

The subject of series [3] is Enterovirus. The series is described as follows: Ratio of the MIC50 of 6-(4-Nitro-phenoxy)-nicotinonitrile compared to compound obtained in the same test for Rhinovirus (RV)-2. The class given is functional. In outline: as §2
In series [4] the test system is Enterovirus. In words: Compound was evaluated for inhibition of rhinovirus RV-Hanks at a dose of 50 ug/mL by < 50%. Format: functional.
The subject of series [5] is Enterovirus. The series is described as follows: Ratio of the MIC50 of 6-(4-Nitro-phenoxy)-nicotinonitrile compared to compound obtained in the same test for Rhinovirus (RV)-1A. The class given is functional. In outline:
as §2

Series [6] relates to Enterovirus. In words: Lowest concentration to reduce viral effect by 50% or more against Rhinovirus (RV)-2. The class given is functional. In outline: as §1
For series [7], the system named is Enterovirus. The series is described as follows: Compound was evaluated for inhibition of rhinovirus RV-Hanks 75%. The class given is functional.
Series [8] deals with Enterovirus. The series is described as follows: Lowest concentration to reduce viral effect by 50% or more against Rhinovirus (RV)-1A. The class given is functional. In outline:
as §1

The next series deals with HeLa. The series is described as follows: Cytotoxicity concentration in HeLa cells. The note with it: human. Format: cell-based. The procedure, abridged: as §1
The subject of series [9] is Enterovirus. In words: Compound was evaluated for inhibition of rhinovirus RV-Hanks at a dose of 50 ug/mL by <50%. The class given is functional.
Series [10] concerns Coxsackievirus. The series is described as follows: Antiviral activity against rhinovirus Coxsackie B3. Format: functional. The procedure, abridged:
as §1

Series [11] relates to Enterovirus. In words: Antiviral activity against rhinovirus RV-10. The class given is functional. In outline: as §1
The test system of series [12] is Enterovirus. The series is described as follows: Antiviral activity against rhinovirus RV-4. The class given is functional. In outline:
as §1

Series [13] has as its system Coxsackievirus. The series is described as follows: Antiviral activity against coxsackie B4. Format: functional. In outline: as §1
The subject of series [14] is Enterovirus. In words: Antiviral activity against rhinovirus RV-9. The class given is functional. In outline:
as §1

Series [15] has as its system Enterovirus. In words: Antiviral activity against rhinovirus RV-14. Format: functional. The procedure, abridged:
as §1

Series [16] concerns Enterovirus. In words: Antiviral activity against rhinovirus RV-64. Format: functional. The procedure, abridged:
as §1

Series [17] relates to Enterovirus. In words: Antiviral activity against rhinovirus RV-39. The class given is functional. The procedure, abridged: as §1
For series [18], the system named is Enterovirus. The series is described as follows: Antiviral activity against rhinovirus RV-Hanks. Format: functional. In outline: as §1
The next series deals with Echovirus. In words: Antiviral activity against Echo 12. Format: functional. In outline: as §1
The subject of series [19] is Enterovirus. In words: Antiviral activity against rhinovirus RV-44. Format: functional. The procedure, abridged:
as §1

Series [20] concerns Enterovirus. The series is described as follows: Antiviral activity against rhinovirus RV-5. The class given is functional. In outline:
as §1

For series [21], the system named is Enterovirus. In words: Antiviral activity against rhinovirus Polio 2. The class given is functional. In outline: (§3)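 HeLa monolayers (1.0-1.3×10^5 cells/well, grown 24 h at 36 °C to 60-75% cover) refed with maintenance E-MEM (1-2% heat-inactivated FCS) holding two-fold serial dilutions from a 200 μg/mL DMSO stock (final DMSO ≤0.1%). Challenged with 10-100 TCID50 virus, 36 °C, 5% CO2. CPE read microscopically at 48 and 72 h. MIC50 is the lowest concentration cutting CPE ≥50% vs virus control.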

Series [22] concerns Enterovirus. In words: Antiviral activity against rhinovirus RV-55. The class given is functional. The procedure, abridged: as §1
In series [23] the test system is Enterovirus. In words: Antiviral activity against rhinovirus RV-33. The class given is functional. In outline:
as §1

The subject of the next series is Mengo virus. In words: Antiviral activity against mengo. Format: functional. The note with it: Cardiovirus A. In outline: as §1
Series [24] relates to Enterovirus. The series is described as follows: Antiviral activity against rhinovirus RV-49. Format: functional. In outline:
as §1

Series [25] deals with Enterovirus. The series is described as follows: Antiviral activity against rhinovirus RV-1B. The class given is functional. In outline: as §1
Series [26] has as its system Enterovirus. In words: Antiviral activity against rhinovirus RV-29. The class given is functional. The procedure, abridged: as §1
Series [27] concerns Enterovirus. The series is described as follows: Antiviral activity against rhinovirus RV-68. The class given is functional. In outline:
as §1

Series [28] relates to Enterovirus. The series is described as follows: Antiviral activity against rhinovirus RV-32. The class given is functional. The procedure, abridged: as §1
For series [29], the system named is Enterovirus. In words: Antiviral activity against rhinovirus RV-74. Format: functional. In outline: as §1
Series [30] deals with Enterovirus. In words: Antiviral activity against rhinovirus RV-13. The class given is functional. In outline:
as §1

The test system of series [31] is Enterovirus. In words: Antiviral activity against rhinovirus RV-8. The class given is functional. The procedure, abridged: as §1
In series [32] the test system is Enterovirus. In words: Antiviral activity against rhinovirus RV-21. The class given is functional. The procedure, abridged: as §3

In general, inhibition refers to the percentage by which the read-out fell short of the control. The term Inhibition denotes the percentage by which the read-out fell short of the control. For `O=[N+]([O-])c1ccc(Oc2ccc(Cl)c(Cl)c2)cc1`, the MIC50 was 0.88 µM (≈ 0.25 µg/mL) in the series on Coxsackievirus [1], 22 µM (≈ 6.25 µg/mL) against Enterovirus [6] and 4.6 µM (≈ 1.31 µg/mL) in the series on Enterovirus [8]. Further, the Relative activity in the series on Coxsackievirus [2] was 5.9; in the series on Enterovirus [3], 2.4; in the series on Enterovirus [5], 5.6. In the series on Enterovirus [4], this compound gave an inhibition at 50 µg/mL of 30%. Besides, the Inhibition in the series with Enterovirus [7] was found to be 65%. The Toxicity in the series on HeLa stood at 352 µM.

As to `N#Cc1ccc(Oc2ccc([N+](=O)[O-])cc2)nc1`, in the series on Enterovirus [7], the Inhibition turned out to be 85%. In the series on Enterovirus [9], 50 µg/mL produced 8% inhibition.

With `CS(=O)(=O)c1ccc(Oc2ccc(Cl)c(Cl)c2)cc1`, the MIC50 stood at 4.1 µM (≈ 1.3 µg/mL) in the series with Coxsackievirus [1], 0.79 µM (≈ 0.251 µg/mL) against Enterovirus [6] and 0.79 µM (≈ 0.251 µg/mL) against Enterovirus [8]. For the same compound, the figures for the Relative activity with Coxsackievirus [2], with Enterovirus [3] and in the series with Enterovirus [5] were 3.2, 32.8 and 32.8, respectively. In the series on Enterovirus [4], this compound displayed an inhibition at 50 µg/mL of 10%. In the series on Enterovirus [7], this compound returned an Inhibition of 85%. In the series on HeLa, this compound displayed a Toxicity of 158 µM.

In the case of `N#Cc1cc([N+](=O)[O-])ccc1Oc1ccccc1`, the MIC50 is 2.7 µM (≈ 0.649 µg/mL) against Coxsackievirus [1], 5.4 µM (≈ 1.3 µg/mL) in the series on Enterovirus [6] and 5.4 µM (≈ 1.3 µg/mL) in the series on Enterovirus [8]. Further, the figures for the Relative activity with Coxsackievirus [2], with Enterovirus [3] and with Enterovirus [5] were 0.96, 3.8 and 3.8, respectively. The Toxicity in the series with HeLa is over 42 µM.

With `N#Cc1cc([N+](=O)[O-])ccc1Oc1ccc(Cl)cc1`, the MIC50 in the series with Coxsackievirus [1] was 3.6 µM (≈ 0.989 µg/mL); against Enterovirus [6], 2.8 µM (≈ 0.769 µg/mL); in the series with Enterovirus [8], 1.4 µM (≈ 0.385 µg/mL). The results for the Relative activity in the series with Coxsackievirus [2], with Enterovirus [3] and in the series on Enterovirus [5] were 7.2, 9.3 and 18.5, respectively. Also, the Toxicity in the series with HeLa was over 364 µM.

Turning to `N#Cc1cc([N+](=O)[O-])ccc1Oc1cccc(Cl)c1`, the MIC50 was found to be 1.1 µM (≈ 0.302 µg/mL) with Coxsackievirus [1], 0.58 µM (≈ 0.159 µg/mL) in the series with Enterovirus [6] and 1.1 µM (≈ 0.302 µg/mL) with Enterovirus [8]. For the same compound, the Relative activity with Coxsackievirus [2] is listed as 11.8; in the series on Enterovirus [3], 44.7; in the series on Enterovirus [5], 23.6. This compound also had a Toxicity in the series on HeLa of over 91 µM.

As to `N#Cc1cc([N+](=O)[O-])ccc1Oc1cccc(C(F)(F)F)c1`, the MIC50 turned out to be 3.9 µM (≈ 1.2 µg/mL) with Coxsackievirus [1], 2 µM (≈ 0.616 µg/mL) in the series with Enterovirus [6] and 8.1 µM (≈ 2.5 µg/mL) against Enterovirus [8]. Also, the Relative activity in the series with Coxsackievirus [2] turned out to be 5.3; with Enterovirus [3], 25.9; with Enterovirus [5] it was 1.6. In the series on HeLa, this compound displayed a Toxicity of 41 µM.

With `N#Cc1cc([N+](=O)[O-])ccc1Oc1ccccc1Cl`, the values for the MIC50 in the series on Coxsackievirus [1], in the series on Enterovirus [6] and with Enterovirus [8] were 5.7 µM (≈ 1.57 µg/mL), 4.5 µM (≈ 1.24 µg/mL) and 4.5 µM (≈ 1.24 µg/mL), respectively. In addition, the Relative activity is reported as 2.38 with Coxsackievirus [2], 4.6 in the series with Enterovirus [3] and 4.6 with Enterovirus [5]. This compound also returned a Toxicity with HeLa of 45 µM.

Consider `N#Cc1cc([N+](=O)[O-])ccc1Oc1ccc(Cl)c(Cl)c1`, for which the MIC against Coxsackievirus [10] was 4.9 µM (≈ 1.51 µg/mL); against Enterovirus [11], under 1 µM; against Enterovirus [12], 0.97 µM (≈ 0.3 µg/mL); against Coxsackievirus [13], 4.9 µM (≈ 1.51 µg/mL); against Enterovirus [14] it was 0.42 µM (≈ 0.13 µg/mL); in the series on Enterovirus [15], 3.2 µM (≈ 0.989 µg/mL). For the same compound, the MIC in the series with Enterovirus [16] was found to be 0.52 µM (≈ 0.161 µg/mL); in the series on Enterovirus [17], 0.42 µM (≈ 0.13 µg/mL); against Enterovirus [18] it was 0.42 µM (≈ 0.13 µg/mL); against Echovirus, 0.97 µM (≈ 0.3 µg/mL); in the series on Enterovirus [19], 0.81 µM (≈ 0.25 µg/mL); in the series with Enterovirus [20] it was 2 µM (≈ 0.618 µg/mL). Besides, the MIC against Enterovirus [21] is 1.9 µM (≈ 0.587 µg/mL); against Enterovirus [22], 0.81 µM (≈ 0.25 µg/mL); against Enterovirus [23], 0.81 µM (≈ 0.25 µg/mL); against Mengo virus it was over 1.6 µM; with Enterovirus [24] it was 0.81 µM (≈ 0.25 µg/mL); against Enterovirus [25], 0.81 µM (≈ 0.25 µg/mL). Also, the MIC in the series with Enterovirus [26] is 0.81 µM (≈ 0.25 µg/mL); against Enterovirus [27], under 1.9 µM; against Enterovirus [28] it was 0.97 µM (≈ 0.3 µg/mL); in the series on Enterovirus [29], under 0.97 µM; against Enterovirus [30], 0.81 µM (≈ 0.25 µg/mL); against Enterovirus [31], 0.52 µM (≈ 0.161 µg/mL). The same compound had an MIC in the series with Enterovirus [32] of 1.9 µM (≈ 0.587 µg/mL). Also, the MIC50 was 0.52 µM (≈ 0.161 µg/mL) against Coxsackievirus [1], 0.26 µM (≈ 0.0804 µg/mL) against Enterovirus [6] and 0.26 µM (≈ 0.0804 µg/mL) with Enterovirus [8]. Also, the figures for the Relative activity in the series on Coxsackievirus [2], in the series with Enterovirus [3] and in the series with Enterovirus [5] were 99.6, 99.6 and 319, respectively. The same compound yielded an inhibition at 50 µg/mL in the series with Enterovirus [4] of 0%. In the series on Enterovirus [7], this compound showed an Inhibition of 100%. The compound also returned a Toxicity in the series with HeLa of over 324 µM.
